Experiments:
Plasma [1] = assay: Stability in human plasma assessed as residual compound after 6 hrs by HPLC method; assay type: ADME, cell-free
Summary of the method: (§1)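 Pooled female plasma (CD-1 mouse, Sprague-Dawley rat, human) preincubated 5 min at 37 °C, then spiked from a 10 mM DMSO stock; triplicate. Samples at 0–360 min quenched with equal volume 10% TCA, centrifuged, supernatant run on HPLC. Half-life or percentage remaining at 6 h derived.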

[2] = Aqueous stability in pH 1.2 simulated gastric fluid assessed as prodrug remaining at 100 uM after 2 hrs by HPLC method; assay type: physicochemical; settings: simulated gi fluid, pH 1.2, 2 h
Summary of the method: (§2)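 Compound 100 µM (2% DMSO final) incubated in triplicate at 37 °C in simulated gastric fluid pH 1.2 or 100 mM HEPES pH 7.4. Samples taken at 0 and 120 min, placed on ice and analysed by RP-HPLC for prodrug and released parent; percentage of prodrug remaining at 120 min calculated.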

Plasma [3] = assay: Stability in Sprague-Dawley rat plasma assessed as residual compound after 6 hrs by HPLC method; assay type: ADME, cell-free; summary of the method: as §1
Plasma [4] = assay: Half life in CD-1 mouse plasma assessed as N-(N-(((2R,3R,4R,5R)-5-(6-amino-9H-purin-9-yl)-4-fluoro-3-hydroxytetrahydrofuran-2-yl)methyl)sulfamoyl)-2-hydroxybenzamide by HPLC method; assay type: ADME, cell-free; summary of the method: as §1
[5] = Aqueous stability in pH 7.4 HEPES buffer assessed as prodrug remaining at 100 uM after 2 hrs by HPLC method; assay type: physicochemical; settings: pH 7.4, 2 h; summary of the method: as §2
[6] = Retention time of compound by RP-HPLC method; assay type: physicochemical
Summary of the method: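 Reversed-phase C18 column (5 µm, 4.6 × 250 mm). Mobile phase 20 mM triethylammonium bicarbonate pH 7.5 / acetonitrile. Gradient 5–70% acetonitrile over 10 min, then 90% to 16 min, then 3 min re-equilibration at 5%.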

[7] = Apparent permeability from apical to basolateral side in human Caco2 cells at 100 uM incubated for 2 hrs by HPLC method; assay type: ADME, cell-based; settings: Caco-2
Summary of the method: (§3)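 Caco-2 cells (passage 50–70) grown 21 days on 0.4 µm transwell inserts; wells with TER >300 Ωcm2 used. Apical CAB pH 6.0, basolateral CAB pH 7.4, preincubated 60 min at 65 rpm. Test compound 100 µM in donor with lucifer yellow for tight-junction integrity. Acceptor levels of prodrug plus hydrolyzed parent measured by HPLC over time with cumulative sampling. Papp = flux/(area × C0); efflux ratio = BL-AP/AP-BL.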

[8] = Apparent permeability from basolateral to apical side in human Caco2 cells at 100 uM incubated for 2 hrs by HPLC method; assay type: ADME, cell-based; settings: Caco-2; summary of the method: as §3
Plasma [9] = assay: Half life in Sprague-Dawley rat plasma assessed as N-(N-(((2R,3R,4R,5R)-5-(6-amino-9H-purin-9-yl)-4-fluoro-3-hydroxytetrahydrofuran-2-yl)methyl)sulfamoyl)-2-hydroxybenzamide by HPLC method; assay type: ADME, cell-free; summary of the method: as §1
[10] = Permeability from basolateral to apical side in human Caco2 cells assessed as prodrug remaining in basolateral side for 2 hrs by HPLC method; assay type: ADME, cell-based; settings: caco-2, 2 h
Summary of the method: (§4)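 Bidirectional Caco-2 transwell run (21-day monolayers, TER >300 Ωcm2, apical pH 6.0 / basolateral pH 7.4 buffers, 100 µM donor). Intact prodrug left in the apical and basolateral compartments at 2 h quantified by reversed-phase HPLC, with hydrolysis to parent tracked.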

[11] = Permeability from apical to basolateral side in human Caco2 cells assessed as prodrug remaining in basolateral side for 2 hrs by HPLC method; assay type: ADME, cell-based; settings: caco-2, 2 h; summary of the method: as §4
[12] = Permeability from basolateral to apical side in human Caco2 cells assessed as prodrug remaining in apical side for 2 hrs by HPLC method; assay type: ADME, cell-based; settings: caco-2, 2 h; summary of the method: as §4
[13] = Efflux ratio of permeability from basolateral to apical side over apical to basolateral side in human Caco2 cells incubated for 2 hrs by HPLC method; assay type: ADME, cell-based; settings: Caco-2; summary of the method: as §3
[14] = Permeability from apical to basolateral side in human Caco2 cells assessed as prodrug remaining in apical side for 2 hrs by HPLC method; assay type: ADME, cell-based; settings: caco-2, 2 h; summary of the method: as §4
[15] = Aqueous stability in pH 1.2 simulated gastric fluid assessed as compound remaining after 2 hrs by HPLC method; assay type: physicochemical; settings: simulated gi fluid, pH 1.2, 2 h; summary of the method: as §2
[16] = Aqueous stability in pH 7.4 HEPES buffer assessed as compound remaining after 2 hrs by HPLC method; assay type: physicochemical; settings: pH 7.4, 2 h; summary of the method: as §2
[17] = Drug level in pH 7.4 HEPES buffer treated with 100 uM 9-[3-O-(Acetyl)-2,5-dideoxy-2-fluoro-5-{N-(N-2-hydroxybenzoyl)sulfamoyl}amino-b-D-ribofuranosyl]adenine triethylammonium salt for 2 hrs by HPLC analysis; assay type: physicochemical; settings: pH 7.4, 2 h; summary of the method: as §2
Plasma [18] = assay: Stability in CD-1 mouse plasma assessed as residual compound after 6 hrs by HPLC method; assay type: ADME, cell-free; summary of the method: as §1

SMILES | Stability (Plasma [1]) | Stability [2] | Stability (Plasma [3]) | t1/2 (Plasma [4]) | Stability [5] | Retention_time [6] | Papp A→B at 2 h, 100 µM [7] | Papp B→A at 2 h, 100 µM [8] | t1/2 (Plasma [9]) | permeability [10] | permeability [11] | permeability [12] | efflux ratio at 2 h [13] | permeability [14] | Stability [15] | Stability [16] | Drug metabolism [17] | Stability (Plasma [18])
CCCCCCCCCCCC(=O)O[C@H]1[C@@H](F)[C@H](n2cnc3c(N)ncnc32)O[C@@H]1CNS(=O)(=O)NC(=O)c1ccccc1O.CCN(CC)CC | 98% | 76% | 95% | 1.6 h | 100% | 9.9 min |  |  |  |  |  |  |  |  |  |  |  | 
CC(=O)O[C@H]1[C@@H](F)[C@H](n2cnc3c(N)ncnc32)O[C@@H]1CNS(=O)(=O)NC(=O)c1ccccc1O.CCN(CC)CC | 61% | 97% |  | 4.6 h | 92% | 9.5 min | 1.1 ×10⁻⁶ cm/s | 1.6 ×10⁻⁶ cm/s | 5.7 h | 86% | 81% | 88% | 1.5 | 93% |  |  |  | 
Nc1ncnc2c1ncn2[C@@H]1O[C@H](CNS(=O)(=O)NC(=O)c2ccccc2O)[C@@H](O)[C@H]1F |  |  |  |  |  | 8.9 min |  |  |  |  |  |  |  |  | 100% | 100% | metabolite_detected | 
CCCC(=O)O[C@H]1[C@@H](F)[C@H](n2cnc3c(N)ncnc32)O[C@@H]1CNS(=O)(=O)NC(=O)c1ccccc1O.CCN(CC)CC | 64% | 97% | 61% | 2.2 h | 100% | 10.4 min | 0.5 ×10⁻⁶ cm/s | 3.5 ×10⁻⁶ cm/s |  | 93% | 63% | 15% | 7 | 74% |  |  |  | 
CCCCC(=O)O[C@H]1[C@@H](F)[C@H](n2cnc3c(N)ncnc32)O[C@@H]1CNS(=O)(=O)NC(=O)c1ccccc1O.CCN(CC)CC | 66% | 98% | 53% | 1.6 h | 100% | 11.9 min |  |  |  |  |  |  |  |  |  |  |  | 
CCC(CC)C(=O)O[C@H]1[C@@H](F)[C@H](n2cnc3c(N)ncnc32)O[C@@H]1CNS(=O)(=O)NC(=O)c1ccccc1O.CCN(CC)CC | 94% | 100% | 93% |  | 100% |  | 0.5 ×10⁻⁶ cm/s | 3.8 ×10⁻⁶ cm/s |  | 99% | 90% | 78% | 7.6 | 97% |  |  |  | 83%
CC(C)C(=O)O[C@H]1[C@@H](F)[C@H](n2cnc3c(N)ncnc32)O[C@@H]1CNS(=O)(=O)NC(=O)c1ccccc1O.CCN(CC)CC |  | 98% | 72% | 3.7 h | 100% | 10.7 min | 0.4 ×10⁻⁶ cm/s | 3.4 ×10⁻⁶ cm/s |  | 95% | 73% | 53% | 8.5 | 88% |  |  |  | 
CCCCCCCC(=O)O[C@H]1[C@@H](F)[C@H](n2cnc3c(N)ncnc32)O[C@@H]1CNS(=O)(=O)NC(=O)c1ccccc1O.CCN(CC)CC |  | 93% | 86% | 0.7 h | 98% | 13.7 min | 3.9 ×10⁻⁶ cm/s | 6.9 ×10⁻⁶ cm/s |  | 90% | 3% | 1% | 1.8 | 29% |  |  |  | 
Nc1ncnc2c1ncn2[C@@H]1O[C@H](COS(=O)(=O)NC(=O)c2ccccc2O)[C@@H](O)[C@H]1O |  |  |  |  |  | 7.8 min |  |  |  |  |  |  |  |  |  |  |  | 
CCC(=O)O[C@H]1[C@@H](F)[C@H](n2cnc3c(N)ncnc32)O[C@@H]1CNS(=O)(=O)NC(=O)c1ccccc1O.CCN(CC)CC | 70% | 97% | 58% | 3.3 h | 100% | 10 min |  |  |  |  |  |  |  |  |  |  |  | 

Source: ChEMBL document CHEMBL3758075, “Synthesis and pharmacological evaluation of nucleoside prodrugs designed to target siderophore biosynthesis in Mycobacterium tuberculosis” (Bioorg Med Chem, 2016)
